Measured values from different studies.
Lines come from different studies, so protocols differ.
Target: Phosphatidylinositol 3-kinase C2 domain-containing subunit gamma (PIK3C2G, Homo sapiens, UniProt O75747)
Residues used in one study (O75747 1-1486): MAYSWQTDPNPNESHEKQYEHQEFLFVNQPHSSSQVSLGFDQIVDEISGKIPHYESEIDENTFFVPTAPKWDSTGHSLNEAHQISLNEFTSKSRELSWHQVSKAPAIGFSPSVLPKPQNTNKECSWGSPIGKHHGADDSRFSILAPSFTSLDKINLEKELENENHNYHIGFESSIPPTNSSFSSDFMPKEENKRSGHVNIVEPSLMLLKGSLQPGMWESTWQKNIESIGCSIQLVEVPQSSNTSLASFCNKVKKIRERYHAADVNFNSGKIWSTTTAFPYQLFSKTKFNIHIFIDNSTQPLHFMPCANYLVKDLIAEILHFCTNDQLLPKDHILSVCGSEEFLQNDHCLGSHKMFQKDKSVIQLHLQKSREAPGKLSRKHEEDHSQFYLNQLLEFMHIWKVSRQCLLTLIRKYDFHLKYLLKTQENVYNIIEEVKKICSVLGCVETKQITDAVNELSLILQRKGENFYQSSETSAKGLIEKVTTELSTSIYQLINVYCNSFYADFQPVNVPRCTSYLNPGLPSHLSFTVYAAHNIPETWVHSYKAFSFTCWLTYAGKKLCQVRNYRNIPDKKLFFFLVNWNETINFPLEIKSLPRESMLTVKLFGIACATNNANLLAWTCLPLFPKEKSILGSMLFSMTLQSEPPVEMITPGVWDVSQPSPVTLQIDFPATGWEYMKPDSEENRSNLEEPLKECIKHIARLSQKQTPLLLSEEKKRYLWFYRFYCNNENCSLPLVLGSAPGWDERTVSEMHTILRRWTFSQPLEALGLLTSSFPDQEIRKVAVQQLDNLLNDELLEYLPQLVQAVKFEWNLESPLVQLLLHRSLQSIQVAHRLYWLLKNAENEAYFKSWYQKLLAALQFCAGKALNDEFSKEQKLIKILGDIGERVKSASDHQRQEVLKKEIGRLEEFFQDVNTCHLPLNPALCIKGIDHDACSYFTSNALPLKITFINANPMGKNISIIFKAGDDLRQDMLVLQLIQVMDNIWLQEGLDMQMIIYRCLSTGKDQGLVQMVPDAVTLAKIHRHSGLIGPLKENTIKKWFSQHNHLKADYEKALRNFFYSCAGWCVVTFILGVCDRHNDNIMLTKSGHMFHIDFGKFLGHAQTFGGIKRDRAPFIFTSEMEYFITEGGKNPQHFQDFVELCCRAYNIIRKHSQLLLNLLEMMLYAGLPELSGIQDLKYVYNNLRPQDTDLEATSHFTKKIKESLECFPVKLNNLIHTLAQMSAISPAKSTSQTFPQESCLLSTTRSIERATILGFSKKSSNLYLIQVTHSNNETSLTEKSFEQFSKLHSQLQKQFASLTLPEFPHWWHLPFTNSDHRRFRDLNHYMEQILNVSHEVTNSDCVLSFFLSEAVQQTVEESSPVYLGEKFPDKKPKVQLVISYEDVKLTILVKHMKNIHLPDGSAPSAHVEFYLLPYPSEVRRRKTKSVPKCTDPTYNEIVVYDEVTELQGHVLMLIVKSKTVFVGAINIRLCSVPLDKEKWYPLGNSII

CC1=C(C#N)C(c2ccc3c(c2)c(NC(=O)c2ccccc2C)nn3C)C(C#N)=C(C)N1 — remaining binding (cell-free assay, competition with immobilised ligand; 1 µM): 61%
Cc1cnc(Nc2ccc(C(=O)N3CCC(N4CCCC4)CC3)cc2)nc1-c1cc2ccccc2s1 — remaining binding (binding, competition with immobilised ligand; 1 µM): 90%
Cc1nc(NC(=O)N2CCC[C@H]2C(N)=O)sc1-c1ccnc(C(C)(C)C(F)(F)F)c1 — remaining binding (binding, competition with immobilised ligand; 10 µM): 9.6%
c1cncc(-c2cccc(Nc3nccc(NC4CCCCC4)n3)c2)c1 — remaining binding (binding, competition with immobilised ligand; 10 µM): 51%
O=C(NCCCN1CCOCC1)c1ccc(Nc2ncc(Cl)c(-c3ccc(Cl)s3)n2)cc1 — remaining binding (binding, competition with immobilised ligand; 1 µM): 100%
C[C@@H](c1ccc(-n2cnc3c(N)ncnc32)cc1)N1CCc2nn(C)c(Cc3ccccc3)c2C1=O — remaining binding (binding, competition with immobilised ligand; 0.1 µM): 92%
COc1ccnn2ncc(-c3ccnc(N(C)C)n3)c12 — remaining binding (binding; 1 µM): 93%
FC(F)(F)Oc1cccc(-c2cnc3ccc(-c4ccncc4)nn23)c1 — remaining binding (cell-free assay, competition with immobilised ligand; 5 µM): 34%
F[C@@H]1CCN(c2nccc(-c3cnn4ncccc34)n2)C1 — remaining binding (binding; 1 µM): 82%
CN(C)C(=O)Cn1cc(-c2nc([C@@](C)(c3ccc(-c4cnc(N)nc4)cc3)C3CC3)no2)cn1 — remaining binding (cell-free assay, competition with immobilised ligand; 1 µM): 66%
O=C(c1ccc(Nc2ncc(Cl)c(-c3cc4ccccc4s3)n2)cc1)N1CCC(N2CCCC2)CC1 — remaining binding (binding, competition with immobilised ligand; 1 µM): 96%
O=C(NCC1CCOCC1)c1n[nH]cc1NC(=O)c1c(F)cccc1F — remaining binding (binding, competition with immobilised ligand; 1 µM): 100%
CNCc1ccccc1-c1csc([C@@H](C)Nc2nc(C)nc3cc(OC)c(OC)cc23)c1 — remaining binding (cell-free assay, competition with immobilised ligand; 1 µM): 59%
C[C@H]1CCN(c2nccc(-c3cnn4ncccc34)n2)C1 — remaining binding (binding; 1 µM): 79%
O=C(NCc1ncc(C(F)(F)F)cc1Cl)c1ccc2c(c1)C1(CCS(=O)(=O)CC1)[C@@H](C1CC1)N2S(=O)(=O)c1ccc(F)cc1 — remaining binding (cell-free assay, competition with immobilised ligand; 1 µM): 75%
CNC(=O)[C@@H]1CC[C@@H](n2c(-c3ccc4cnccc4c3)nc3ccc(C(=O)NCc4cccc(C(N)=O)c4)cc32)C1 — remaining binding (binding, competition with immobilised ligand; 1 µM): 100%
N[C@H]1CCN(c2nccc(-c3cnn4ncccc34)n2)C1 — remaining binding (binding; 1 µM): 100%
N#CC1(c2ccccn2)CCN(Cc2cc(C(=O)N3CCCC3)c(=O)n3ccccc23)CC1 — remaining binding (cell-free assay, competition with immobilised ligand; 1 µM): 73%
CN(c1nccc(-c2cnn3ncccc23)n1)C1CC1 — remaining binding (binding; 1 µM): 99%
CCCOc1ccc([C@@H]2[C@@H](C(=O)O)[C@H](c3ccc4c(c3)OCO4)CN2CC(=O)Nc2c(CC)cccc2CC)cc1 — remaining binding (cell-free assay, competition with immobilised ligand; 1 µM): 78%
